# Test results taken from ChEMBL document CHEMBL3808283, “Biological Characterization and in Vivo Assessment of the Activity of a New Synthetic Macrocyclic Antifungal Compound” (J Med Chem, 2016).
# The source made the active and inactive calls. The rule behind the calls is not given here.
# How the values were obtained:
# [1] = Drug transport in Cryptococcus neoformans assessed as ABC transpoter-mediated drug accumulation at 5 to 80 uM after 24 hrs by confocal microscopic analysis; format: ADME
# [2] = Drug transport in Candida albicans ATCC 60193 assessed as ABC transpoter-mediated drug accumulation at 5 to 80 uM after 24 hrs by confocal microscopic analysis; format: ADME
# Candida albicans [3] = assay: Antifungal activity against Candida albicans ATCC 60193 up to 96 hrs by broth dilution assay; format: functional; settings: ATCC 60193, 96 h
# Candida albicans [4] = assay: Antifungal activity against Candida albicans isolate DSY654 harboring CDR1/2 deletion mutant at 100 ug/ml by serial dilution assay; format: functional, organism-based
# Procedure, shortened: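 Spot dilution assay: C. albicans cells 10-fold serially diluted from 2 × 10^7 cells/mL, with 5 µL of each dilution spotted onto YEPD agar plates containing the drug.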
# Candida albicans [5] = assay: Antifungal activity against fluconazole-susceptible Candida albicans ATCC 90028 in immunocompetent Balb/c mouse candidiasis model assessed as reduction in CFU count in kidney at 8 mg/kg/day, ip regime measured on day 7 post infection; format: functional, organism-based
# Procedure, shortened: (§1)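 Immunocompetent BALB/c mice, 10 per strain group, received 7 × 10^4 CFU of C. albicans in 200 µL saline via the lateral vein. Fluconazole was given i.p. at 8 mg/kg/day. On day 7, spleen and kidneys were weighed, homogenized, and plated on YPD agar (2 days, 30 °C) for CFU per gram of organ. Analysis used Wilcoxon rank-sum, P<0.05.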
# Candida albicans [6] = assay: Antifungal activity against azole-susceptible Candida albicans isolate DSY294 in immunocompetent Balb/c mouse candidiasis model assessed as reduction in CFU count in spleen at 8 mg/kg/day, ip regime measured on day 7 post infection; format: functional, organism-based; procedure, shortened: as §1
# Candida albicans [7] = assay: Antifungal activity against fluconazole-susceptible Candida albicans ATCC 90028 in immunocompetent Balb/c mouse candidiasis model assessed as reduction in CFU count in spleen at 8 mg/kg/day, ip regime measured on day 7 post infection; format: functional, organism-based; procedure, shortened: as §1
# Candida albicans [8] = assay: Antifungal activity against azole-susceptible Candida albicans isolate DSY294 in immunocompetent Balb/c mouse candidiasis model assessed as reduction in CFU count in kidney at 8 mg/kg/day, ip regime measured on day 7 post infection; format: functional, organism-based; procedure, shortened: as §1
# [9] = Drug transport in Candida albicans ATCC 60193 with damaged cell wall assessed as ABC transpoter-mediated drug accumulation in cytoplasm at 40 uM after 48 hrs by confocal microscopic analysis; format: ADME
# Procedure, shortened: (§2)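 C. albicans ATCC 60193 or Cry. neoformans treated 48 h with the fluorescent probe at 40 µM from a DMSO solution. Cells were washed twice in PBS, fixed in 4% formaldehyde for 30 min at 4 °C, washed again, spotted on glass slides, dried and mounted. Examined by confocal microscopy, with visible, fluorescent and merged images compared against untreated cells.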
# [10] = Drug transport in Cryptococcus neoformans assessed as ABC transpoter-mediated drug accumulation in cytoplasm at 40 uM after 48 hrs by confocal microscopic analysis; format: ADME; procedure, shortened: as §2
# [11] = Drug transport in Cryptococcus neoformans with damaged cell wall assessed as ABC transpoter-mediated drug accumulation in cytoplasm at 40 uM after 48 hrs by confocal microscopic analysis; format: ADME; procedure, shortened: as §2
# [12] = Drug transport in Candida albicans ATCC 60193 assessed as ABC transpoter-mediated drug accumulation in cytoplasm at 40 uM after 48 hrs by confocal microscopic analysis; format: ADME; procedure, shortened: as §2
smiles,measurement,setting,value
CN(C)c1cccc2c(S(=O)(=O)NCCCCCCCCN3CCCCCCCCNC(=N)NC3=O)cccc12,Drug transport,[1],Active
same,Drug transport,[2],Active
same,MIC,Candida albicans [3],> 125 µM
OCCN1CCN(CCCN2c3ccccc3Sc3ccc(C(F)(F)F)cc32)CC1,Activity,Candida albicans [4],Active
OC(Cn1cncn1)(Cn1cncn1)c1ccc(F)cc1F,Activity,Candida albicans [5],Active
same,Activity,Candida albicans [6],Active
same,Activity,Candida albicans [7],Active
same,Activity,Candida albicans [8],Active
CN(C)c1cccc2c(S(=O)(=O)NC(=N)NCCCCCCCCN3CCCCCCCCNC(=N)NC3=O)cccc12,Drug transport,[1],Active
same,Drug transport,[2],Active
same,MIC,Candida albicans [3],> 125 µM
C/C=C/CNC(=N)NCCCCCCCCN1CCCCCCOc2cc(OCCCNC(=S)Nc3ccc4c(c3)C(=O)OC43c4ccc(O)cc4Oc4cc(O)ccc43)ccc2CNC(=N)NC1=O,Drug transport,[9],Not Active
same,Drug transport,[10],Active
same,Drug transport,[11],Not Active
same,MIC,Candida albicans [3],80 µM
same,Drug transport,[12],Active
